Experimental data: ChEMBL document CHEMBL3352586, “Pyridyl benzamides as a novel class of potent inhibitors for the kinetoplastid Trypanosoma brucei” (J Med Chem, 2014)
Converted amounts (≈) assume the structure as drawn. Each block holds one compound with its values, some of them ahead of it.

Tests used:
[1] = test system: Trypanosoma brucei brucei; test: Antimicrobial activity against bloodstream form of Trypanosoma brucei brucei 427 at 10 uM after 48 hrs by alamar blue assay; format: functional; conditions: Trypanosoma brucei, 427, 48 h
[2] = test system: Trypanosoma brucei brucei; test: Antimicrobial activity against bloodstream form of Trypanosoma brucei brucei 427 after 48 hrs by alamar blue assay; format: functional, organism-based; conditions: Trypanosoma brucei, 427, 48 h
[3] = Selectivity index, ratio of IC50 for HEK293 cells to IC50 for Trypanosoma brucei brucei 427; format: toxicity, cell-based; conditions: human, read-out: Ratio IC50
Plasmodium falciparum = test: Antimicrobial activity against erythrocytic stage of Plasmodium falciparum NF54 infected in human washed RBC assessed as [3H]-hypoxanthine incorporation incubated for 48 hrs prior to [3H]-hypoxanthine addition measured after 24 hrs by liquid scintillation counting analysis; format: functional, organism-based
[4] = test system: Trypanosoma brucei rhodesiense; test: Antimicrobial activity against bloodstream form of Trypanosoma brucei rhodesiense STIB 900 after 70 hrs by alamar blue assay; format: functional, organism-based; conditions: STIB 900, 70 h
Method in brief: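 Trypanosoma brucei rhodesiense STIB 900 bloodstream-form trypomastigotes, with melarsoprol as reference drug.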

Trypanosoma cruzi = test: Antimicrobial activity against amastigote form of Trypanosoma cruzi Tulahuen C2C4 infected in rat L6 cells after 96 hrs by microscopic analysis; conditions: Tulahuen C2C4, L6, 96 h
L6 = test: Cytotoxicity against rat L6 cells after 70 hrs by alamar blue assay; format: cell-based; conditions: L6, 70 h
Method in brief: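 Cytotoxicity on the rat skeletal myoblast L-6 strain, with podophyllotoxin as reference drug.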

Leishmania donovani = test: Antimicrobial activity against amastigote form of Leishmania donovani MHOM/ET/67/L82 after 70 hrs by alamar blue assay; format: functional, organism-based; conditions: MHOM/ET/67/L82, 70 h
Method in brief: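 Leishmania donovani MHOM-ET-67/L82 axenic amastigotes, with miltefosine as reference drug.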

[5] = Kinetic solubility of the compound at 10 mg/ml at pH 2 by nephelometry; format: physicochemical; conditions: buffer, read-out: Kinetic_solubility
Method in brief: (§1)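 Kinetic solubility was read by nephelometry at pH 2 and pH 6.5 and reported as μg/mL ranges.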

[6] = Plasma protein binding in human […] by chromatographic method; format: ADME, cell-free; conditions: read-out: PPB (converted)
Method in brief: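 Human plasma protein binding was estimated by a chromatographic method.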

[7] = Partition coefficient, log D of the compound at pH 7.4 by HPLC method; format: physicochemical; conditions: octanol/water
Method in brief: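 Distribution coefficient at pH 7.4 was measured chromatographically.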

[8] = Kinetic solubility of the compound at 10 mg/ml at pH 6.5 by nephelometry; format: physicochemical; conditions: buffer, read-out: Kinetic_solubility; method in brief: as §1
Liver microsome = test: Intrinsic clearance in human liver microsomes at 1 uM after 60 mins by LC-MS analysis; format: ADME; conditions: 1 h
Method in brief: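 In vitro intrinsic clearance was measured in human liver microsomes and expressed per mg protein. A hepatic extraction ratio (E_H) was predicted from the in vitro data.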

SMILES: Cc1ccccc1C(=O)Nc1ccc(Br)cn1
inhibition at 10 µM [1]: < 10%

SMILES: Cc1cc(-c2ccccc2)ccc1C(=O)Nc1ccccn1
inhibition at 10 µM [1]: < 10%

SMILES: Cc1ccccc1C(=O)Nc1cccc(C#N)n1
inhibition at 10 µM [1]: 11%

SMILES: Cc1cccc(F)c1C(=O)Nc1ccccn1
inhibition at 10 µM [1]: 45%

SMILES: Cc1ccc(NC(=O)c2cc(S(=O)(=O)NC(C)(C)C)ccc2C)nc1
inhibition at 10 µM [1]: 12%

SMILES: Cc1ccccc1C(=O)Nc1ccc(-c2ccccc2)cn1
inhibition at 10 µM [1]: 11%

SMILES: O=C(Nc1ccc2ccccc2n1)c1ccccc1-c1ccccc1
inhibition at 10 µM [1]: 53%

IC50 [2]: 2.6 µM
SMILES: COc1ccc(NC(=O)c2ccc(F)cc2C)nc1
selectivity ratio [3]: 32

IC50 (Plasmodium falciparum): 72 µM
IC50 [4]: 0.64 µM
IC50 [2]: 0.9 µM
IC50 (Trypanosoma cruzi): 147 µM
SMILES: Cc1ccnc(NC(=O)c2ccc(F)c(F)c2C)c1
selectivity ratio [3]: 93
IC50 (L6): 223 µM
IC50 (Leishmania donovani): > 113 µM

SMILES: Cc1ccccc1C(=O)Nc1cccc(O)n1
inhibition at 10 µM [1]: < 10%

SMILES: COc1cccc(NC(=O)c2ccccc2C)n1
inhibition at 10 µM [1]: < 10%

SMILES: Cc1ccccc1C(=O)Nc1ccc(Br)c(C)n1
inhibition at 10 µM [1]: < 10%

IC50 [2]: 3.5 µM
SMILES: Cc1cccc(C(=O)Nc2ccccn2)c1C
selectivity ratio [3]: 24

SMILES: Cc1ccccc1C(=O)Nc1cc[nH]n1
inhibition at 10 µM [1]: < 10%

SMILES: O=C(Nc1ccccn1)c1ccccc1Cl
inhibition at 10 µM [1]: 44%

SMILES: Cc1ccccc1C(=O)Nc1ccccc1
inhibition at 10 µM [1]: < 10%

IC50 (Plasmodium falciparum): 93 µM
IC50 [4]: 0.24 µM
IC50 [2]: 0.98 µM
IC50 (Trypanosoma cruzi): 187 µM
SMILES: Cc1ccc(C(=O)Nc2ccccn2)c(C)c1
selectivity ratio [3]: 85
IC50 (L6): 283 µM
IC50 (Leishmania donovani): > 133 µM

SMILES: Cc1cccc(NC(=O)c2ccccc2C)n1
inhibition at 10 µM [1]: < 10%

IC50 [2]: 1.1 µM
SMILES: Cc1cc(Cl)ccc1C(=O)Nc1ccccn1
selectivity ratio [3]: 76

IC50 [2]: 0.63 µM
SMILES: Cc1c(Cl)cccc1C(=O)Nc1ccccn1
selectivity ratio [3]: 132

SMILES: Cc1ccccc1C(=O)Nc1ccon1
inhibition at 10 µM [1]: < 10%

IC50 [2]: 1.1 µM
SMILES: Cc1ccccc1C(=O)Nc1cc(C#CCC(C)C)ccn1
selectivity ratio [3]: > 53

SMILES: COc1ccc(C(=O)Nc2ccccn2)c(C)c1
inhibition at 10 µM [1]: < 10%

SMILES: CCC/C=C/c1ccc(C(=O)Nc2ccccn2)c(C)c1
inhibition at 10 µM [1]: 24%

solubility kinetic [5]: 6.3 µg/mL (≈ 26.6 µM)
fraction unbound [6]: 0.025
logD [7]: 3.9
solubility kinetic [8]: 6.3 µg/mL (≈ 26.6 µM)
SMILES: Cc1ccccc1C(=O)Nc1ccc(C#N)cn1
inhibition at 10 µM [1]: < 10%

SMILES: Cc1ccc(NC(=O)c2ccccc2C)nc1
inhibition at 10 µM [1]: < 10%

IC50 [2]: 1.9 µM
SMILES: Cc1cc(F)ccc1C(=O)Nc1ccccn1
selectivity ratio [3]: 44

SMILES: Cc1ccccc1C(=O)Nc1ccccc1C#N
inhibition at 10 µM [1]: < 10%

SMILES: Cc1ccccc1C(=O)Nc1ccc(C#CCC(C)C)cn1
inhibition at 10 µM [1]: 12%

SMILES: Cc1ccccc1C(=O)Nc1cccc(Br)n1
inhibition at 10 µM [1]: < 10%

SMILES: Cc1cccc(C)c1C(=O)Nc1ccccn1
inhibition at 10 µM [1]: < 10%

IC50 [2]: 0.83 µM
solubility kinetic [5]: > 100 µg/mL
fraction unbound [6]: 0.276
CLint (Liver microsome): 237 µL/min/mg
logD [7]: 3.5
solubility kinetic [8]: 25 µg/mL (≈ 102 µM)
SMILES: Cc1ccnc(NC(=O)c2cccc(F)c2C)c1
selectivity ratio [3]: 100

IC50 [2]: 7.33 µM
SMILES: O=C(Nc1ccccn1)c1cccc(F)c1
selectivity ratio [3]: 11

SMILES: Cc1ccccc1C(=O)Nc1ncccc1F
inhibition at 10 µM [1]: < 10%

SMILES: Cc1ccccc1C(=O)Nc1cccc(OCC(C)C)n1
inhibition at 10 µM [1]: < 10%

SMILES: Cc1ccc(F)cc1C(=O)Nc1ccccn1
inhibition at 10 µM [1]: < 10%

SMILES: COc1cccnc1NC(=O)c1ccccc1C
inhibition at 10 µM [1]: < 10%

SMILES: O=C(Nc1ccccn1)c1ccccc1-c1ccccc1
inhibition at 10 µM [1]: < 10%

SMILES: Cc1ccccc1C(=O)Nc1ccsc1
inhibition at 10 µM [1]: < 10%

SMILES: COc1cccc(C(=O)Nc2ccccn2)c1C
inhibition at 10 µM [1]: 10%

IC50 [2]: 1.8 µM
SMILES: Cc1ccccc1C(=O)Nc1cc(Br)ccn1
selectivity ratio [3]: > 41

SMILES: O=C(Nc1ccccn1)c1ccccc1OC(F)(F)F
inhibition at 10 µM [1]: 13%

SMILES: COc1ccc(C)c(C(=O)Nc2ccccn2)c1
inhibition at 10 µM [1]: < 10%

solubility kinetic [5]: > 100 µg/mL
fraction unbound [6]: 0.33
CLint (Liver microsome): 191 µL/min/mg
logD [7]: 3
solubility kinetic [8]: > 100 µg/mL
SMILES: Cc1ccccc1C(=O)Nc1cccc(F)n1
inhibition at 10 µM [1]: < 10%
